Experimental data reported in ChEMBL document CHEMBL3853327 (J Med Chem, 2016).

What was measured:
[1] = MRT (0 to infinity) in Sprague-Dawley rat plasma at 16 mg/kg administered through oral gavage measured at 5 mins to 24 hrs post dosing by LC/MS analysis; assay type: ADME, organism-based
Method in brief: (§1)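 Male Sprague-Dawley rats, ten randomly split into two groups (n = 5), single gavage dose of 8 or 16 mg·kg−1 in PEG 400/normal saline (70/30, V/V). Jugular sinus blood into heparinized tubes at 5 min to 24 h; plasma separated at 2200g for 8 min, stored −20 °C. Methanol precipitation with internal standard, LC-MS quantitation against plasma standard curves. Parameters reported as mean ± SD.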

[2] = AUMC (0 to infinity) in Sprague-Dawley rat plasma at 16 mg/kg administered through oral gavage measured at 5 mins to 24 hrs post dosing by LC/MS analysis; assay type: ADME, organism-based; settings: in vivo; method in brief: as §1
[3] = MRT (0 to t) in Sprague-Dawley rat plasma at 8 mg/kg administered through oral gavage measured at 5 mins to 24 hrs post dosing by LC/MS analysis; assay type: ADME, organism-based; method in brief: as §1
[4] = VRT (0 to t) in Sprague-Dawley rat plasma at 16 mg/kg administered through oral gavage measured at 5 mins to 24 hrs post dosing by LC/MS analysis; assay type: ADME, organism-based; settings: in vivo; method in brief: as §1
[5] = system: Human immunodeficiency virus 1; test: Potency index, ratio of ETV EC50 to compound EC50 for HIV1 3B harboring reverse transcriptase L100I mutant infected in human MT4 cells; assay type: functional
[6] = Apparent volume of distribution during terminal phase in Sprague-Dawley rat plasma at 16 mg/kg administered through oral gavage measured at 5 mins to 24 hrs post dosing by LC/MS analysis; assay type: ADME, organism-based; settings: read-out: Vz/F; method in brief: as §1
[7] = system: Human immunodeficiency virus 1; test: Potency index, ratio of ETV EC50 to compound EC50 for HIV1 3B harboring reverse transcriptase E138K mutant infected in human MT4 cells; assay type: functional
[8] = Apparent half life in Sprague-Dawley rat plasma at 16 mg/kg administered through oral gavage measured at 5 mins to 24 hrs post dosing by LC/MS analysis; assay type: ADME, organism-based; settings: in vivo; method in brief: as §1
[9] = Cmax in Sprague-Dawley rat plasma at 8 mg/kg administered through oral gavage measured at 5 mins to 24 hrs post dosing by LC/MS analysis; assay type: ADME, organism-based; set-up: dose 8 mg/kg, route oral; settings: in vivo; method in brief: as §1
[10] = AUMC (0 to infinity) in Sprague-Dawley rat plasma at 8 mg/kg administered through oral gavage measured at 5 mins to 24 hrs post dosing by LC/MS analysis; assay type: ADME, organism-based; settings: in vivo; method in brief: as §1
[11] = biological target: Human immunodeficiency virus type 1 reverse transcriptase (Human immunodeficiency virus 1, UniProt Q72547, K103N/Y181C); test: Inhibition of recombinant HIV1 reverse transcriptase K103N/Y181C double mutant using DIG-dUTP/biotin-dUTP/dTTP assessed as suppression of biotin-dUTP incorporation after 1 hr by ELISA
[12] = Apparent half life in Sprague-Dawley rat plasma at 8 mg/kg administered through oral gavage measured at 5 mins to 24 hrs post dosing by LC/MS analysis; assay type: ADME, organism-based; settings: in vivo; method in brief: as §1
[13] = system: Human immunodeficiency virus 1; test: Potency index, ratio of ETV EC50 to compound EC50 for HIV1 3B harboring reverse transcriptase F227L/V106A double mutant infected in human MT4 cells; assay type: functional
[14] = Selectivity index, ratio of CC50 for human mock-infected MT4 cells to EC50 for HIV1 RES056 harboring reverse transcriptase K103N/Y181C double mutant infected in human MT4 cells; assay type: toxicity, cell-based; settings: MT4 cells (mock-infected for CC50, HIV-1 infected for EC50)
Method in brief: (§2)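 Selectivity index is CC50/EC50. CC50 is the concentration that reduces OD540 of mock-infected MT-4 cells by 50% in the 5-day MTT assay. EC50 is the 50% protection from virus-induced cytopathicity, measured in parallel on infected wells.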

[15] = system: Human immunodeficiency virus 1; test: Fold resistance, ratio of EC50 for HIV1 3B harboring reverse transcriptase Y188L mutant infected in human MT4 cells to EC50 for wild type HIV1 3B harboring reverse transcriptase infected in human MT4 cells; assay type: functional
Method in brief: (§3)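 Fold resistance is the EC50 against the mutant HIV-1 strain divided by the EC50 against WT IIIB. Both EC50s come from the MT-4 MTT cytoprotection assay (5-day read, 100−300 CCID50 inoculum).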

[16] = Apparent volume of distribution during terminal phase in Sprague-Dawley rat plasma at 8 mg/kg administered through oral gavage measured at 5 mins to 24 hrs post dosing by LC/MS analysis; assay type: ADME, organism-based; settings: read-out: Vz/F; method in brief: as §1
[17] = system: Mus musculus; test: Acute toxicity in Kunming mouse assessed as increase in body weight at 2000 mg/kg, ig after 1 week; assay type: organism-based; settings: in vivo, po, 168 h
Method in brief: (§4)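 Kunming mice (18−22 g), fasted 12 h, then given a single intragastric dose suspended in PEG-400 (100 or 200 mg·mL−1 for 1000 or 2000 mg·kg−1). Six mice per dose group, half male and half female. Deaths and body-weight gain followed for 1 week.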

[18] = system: Human immunodeficiency virus 1; test: Fold resistance, ratio of EC50 for HIV1 3B harboring reverse transcriptase L100I mutant infected in human MT4 cells to EC50 for wild type HIV1 3B harboring reverse transcriptase infected in human MT4 cells; assay type: functional; method in brief: as §3
[19] = Selectivity index, ratio of CC50 for human mock-infected MT4 cells to EC50 for wild type HIV1 3B harboring reverse transcriptase infected in human MT4 cells; assay type: toxicity, cell-based; settings: MT4 cells (mock-infected for CC50, HIV-1 infected for EC50); method in brief: as §2
[20] = system: Human immunodeficiency virus 1; test: Antiviral activity against HIV1 3B harboring reverse transcriptase K103N mutant infected in human MT4 cells assessed as protection against virus induced cytotoxicity after 5 days by MTT assay; assay type: functional, cell-based; settings: Human immunodeficiency virus 1, 3B, MT4, 120 h
Method in brief: (§5)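 MTT cytopathicity assay in MT-4 cells (6 × 10^5 cells/mL). Compounds serially diluted 5-fold in triplicate wells, run in parallel on infected and mock-infected cells. Virus added at 100−300 CCID50 per well. Viability read spectrophotometrically at 540 and 690 nm after 5 days, using the median OD of three wells. EC50 is the concentration giving 50% protection from viral cytopathogenicity.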

[21] = AUC (0 to infinity) in Sprague-Dawley rat plasma at 8 mg/kg administered through oral gavage measured at 5 mins to 24 hrs post dosing by LC/MS analysis; assay type: ADME, organism-based; set-up: dose 8 mg/kg, route oral, time infinity; settings: in vivo; method in brief: as §1
[22] = Selectivity index, ratio of CC50 for human mock-infected MT4 cells to EC50 for HIV1 3B harboring reverse transcriptase L100I mutant infected in human MT4 cells; assay type: toxicity, cell-based; settings: MT4 cells (mock-infected for CC50, HIV-1 infected for EC50); method in brief: as §2
[23] = VRT (0 to infinity) in Sprague-Dawley rat plasma at 16 mg/kg administered through oral gavage measured at 5 mins to 24 hrs post dosing by LC/MS analysis; assay type: ADME, organism-based; settings: in vivo; method in brief: as §1
[24] = system: Human immunodeficiency virus 1; test: Antiviral activity against HIV1 3B harboring reverse transcriptase L100I mutant infected in human MT4 cells assessed as protection against virus induced cytotoxicity after 5 days by MTT assay; assay type: functional, cell-based; settings: Human immunodeficiency virus 1, 3B, MT4, 120 h; method in brief: as §5
[25] = system: Human immunodeficiency virus 1; test: Antiviral activity against HIV1 3B harboring reverse transcriptase Y188L mutant infected in human MT4 cells assessed as protection against virus induced cytotoxicity after 5 days by MTT assay; assay type: functional, cell-based; settings: Human immunodeficiency virus 1, 3B, MT4, 120 h; method in brief: as §5
[26] = AUC (0 to t) in Sprague-Dawley rat plasma at 16 mg/kg administered through oral gavage measured at 5 mins to 24 hrs post dosing by LC/MS analysis; assay type: ADME, organism-based; set-up: time lower 0.083 hr, dose 16 mg/kg, time upper 24 hr, route oral; method in brief: as §1
[27] = system: Mus musculus; test: Acute toxicity in Kunming mouse assessed as mortality at 2000 mg/kg, ig after 1 week; assay type: organism-based; settings: in vivo, po, 168 h; method in brief: as §4
[28] = AUMC (0 to t) in Sprague-Dawley rat plasma at 8 mg/kg administered through oral gavage measured at 5 mins to 24 hrs post dosing by LC/MS analysis; assay type: ADME, organism-based; settings: in vivo; method in brief: as §1

Cc1cc(C#N)cc(C)c1Oc1nc(NC2CCN(Cc3ccc(S(N)(=O)=O)cc3)CC2)nc2ccsc12
MRT inf [1]: 4.16 h | AUMC [2]: 7215.795 ug/L.hr | MRT last [3]: 3.44 h | VRT(t) [4]: 9.29 hr2 | Ratio EC50 [5]: 1.6 | Vd/F [6]: 50.1 L/kg | Ratio EC50 [7]: 5 | t1/2(app) [8]: 3.6 h | Cmax [9]: 415 ng/mL | AUMC [10]: 6474.1 ug/L.hr | IC50 [11]: 360 nM | t1/2(app) [12]: 2.51 h | Ratio EC50 [13]: 7 | selectivity ratio [14]: 53500 | Ratio EC50 [15]: <3 | Vd/F [16]: 38.2 L/kg | Activity [17]: Non-Toxic | Ratio EC50 [18]: <3 | selectivity ratio [19]: > 159000 | EC50 [20]: 2.9 nM | AUC [21]: 1720.9 ng·h/mL | selectivity ratio [22]: > 159000 | VRT [23]: 25.29 hr2 | EC50 [24]: 3.4 nM | EC50 [25]: 3 nM | AUC(0-t) [26]: 1670 ng·h/mL | Activity [27]: Non-Toxic | AUMCt [28]: 5690.8 ug/L.hr
